Screening results as filed in PubChem.
CCR6 antag: CCR6 receptor antagonists, primary screen, cell-based, CHO-K1, luminescence, beta-arrestin, uHTS; CHO-K1 CCR6 PathHunter beta-arrestin, CCL20-stimulated; inhibition, % at 20 µM; 340,000 compounds, 0.49% hits; AID 493098, 2011;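 active = compounds whose inhibition of the agonist-driven luminescence signal at 20 µM reaches about 50%, limit read from the data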;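 note: cells stimulated with CCL20 at 14 nM final; plate controls were DMSO with CCL20 for no effect and DMSO without agonist for full effect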
CXCR6 inh: CXCR6 receptor inhibitors, primary screen, cell-based, beta-arrestin, luminescence, CHO-K1 PathHunter, 1536-well; C-X-C chemokine receptor type 6 (Homo sapiens), O00574; inhibition, % at 20 µM; 360,000 compounds, 0.36% hits; AID 602244, 2012; in the data active = inhibition above about 34%, passing the limit was not always enough;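 note: antagonist mode with CXCL16 agonist at 10 nM final; 0% = 10 nM CXCL16 with DMSO and 100% = unstimulated wells without agonist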
Target sequence (O00574 whole entry, looked up): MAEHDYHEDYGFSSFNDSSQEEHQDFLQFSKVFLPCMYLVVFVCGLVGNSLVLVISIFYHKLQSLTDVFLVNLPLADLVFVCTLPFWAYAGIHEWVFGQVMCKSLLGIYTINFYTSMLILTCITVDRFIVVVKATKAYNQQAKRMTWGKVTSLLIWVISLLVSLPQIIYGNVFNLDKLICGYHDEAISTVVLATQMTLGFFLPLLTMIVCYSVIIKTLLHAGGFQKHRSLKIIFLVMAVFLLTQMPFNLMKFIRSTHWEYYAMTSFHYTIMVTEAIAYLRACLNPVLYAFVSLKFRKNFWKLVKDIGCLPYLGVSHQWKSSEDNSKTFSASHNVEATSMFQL
APJ antag: antagonists of human apelin receptor APJ, primary screen, CHO-K1 cells, beta-arrestin complementation, luminescence | inhibition, % at 20 µM | AID 2521, 2010 | P35414 | 330,000 compounds, 0.32% hits;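 active = inhibition above about 40% at 20 µM, limit read from the data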;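 note: cells challenged with 10 nM apelin-13 agonist together with compound; plate controls were apelin-13 plus DMSO wells for no effect and DMSO wells lacking apelin-13 for full effect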
Target sequence (P35414 whole entry, looked up): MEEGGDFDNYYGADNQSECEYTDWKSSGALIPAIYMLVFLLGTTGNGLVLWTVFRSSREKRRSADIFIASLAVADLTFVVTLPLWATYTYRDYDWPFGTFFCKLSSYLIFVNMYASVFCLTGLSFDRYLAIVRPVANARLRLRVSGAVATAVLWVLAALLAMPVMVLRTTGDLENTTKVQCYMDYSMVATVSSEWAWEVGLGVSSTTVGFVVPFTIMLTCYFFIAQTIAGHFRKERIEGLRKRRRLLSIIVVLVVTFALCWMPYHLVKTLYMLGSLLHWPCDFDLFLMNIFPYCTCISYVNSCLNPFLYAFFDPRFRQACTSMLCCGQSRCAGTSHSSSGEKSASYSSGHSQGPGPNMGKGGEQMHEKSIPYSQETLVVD
APJ agonist: agonists of human apelin receptor APJ, primary screen, CHO-K1 cells, PathHunter beta-arrestin, luminescence; 330,000 compounds, 0.11% hits; 0% DMSO wells, 100% apelin; activation, % at 20 µM; AID 2520, 2010;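 active = activation more than six SD over the plate average, tested at 20 µM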;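 note: 0% = DMSO alone and 100% = apelin-13 at 10 nM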
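Assay system: engineered CHO-K1 APJ arrestin reporter cells; Amount: 1000 CHO-K1 reporter cells seeded per well; Dosing: one dose, 20 µM compound, 1% DMSO; Times: compound stimulation 90 min at 25 °C, detection 60 min; Measured by: luminescent beta-gal fragment complementation, chemiluminescent substrate; Read-out: APJ–arrestin association signal; Controls: DMSO vs Apelin-13 10 nM.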
PfG6PD inh: PfG6PD enzyme inhibitors, primary screen, biochemical, fluorescence intensity, uHTS; PfGluPho enzyme, NADPH resazurin-diaphorase fluorescence; glucose-6-phosphate dehydrogenase-6-phosphogluconolactonase (Plasmodium falciparum 3D7); inhibition, % at 20 µM; 350,000 compounds, 0.78% hits;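 active = inhibition reaching at least a set limit at 20 µM in the primary screen, cut at about 59% in these data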;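 note: 0% = DMSO wells with substrate and 100% = DMSO wells lacking glucose-6-phosphate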
Beta2AR agonist: beta2AR agonists driving receptor internalization, primary screen, cell-based, FAP fluorogen, flow cytometry; Beta-2 adrenergic receptor (Homo sapiens), P07550; Am2.2-beta2AR cells; response, % (no concentration beside the values); 340,000 compounds, 0.43% hits;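 active = response above a set limit, near 3 SD of response in nonfluorescent compounds, cut at about 42% in these data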
B2AR ag CP1: beta2AR agonists via receptor internalization, confirmation, cell-based, FAP fluorogen, flow cytometry, single point, cherry pick 1 | shares compounds with Beta2AR agonist | percent response (surface receptor), % at 10 µM | Am2.2-beta2AR cells, FAP surface receptor; stronger effect = lower value | 1,100 compounds, 25% hits;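 active = surface receptor percent response at or below 58%, roughly 3 SD from nonfluorescent compounds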
FAP fluor counter: flagged in Am2.2 fluorescence counterscreen for beta-2AR agonists. shares compounds with Beta2AR agonist. Am2.2 cells, FAP fluorogen flow cytometry; stronger effect = lower value. calls only at 10 µM. 1,100 tested, under 10 active;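 active = percent response below a set limit in fluorescence channel 1 and below 50% in channel 8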
* = called active by the depositor; i = inactive; . = no result shown; ! = not active in a repeat. The list is not random: actives were taken first. Their share in the collection is about 1.7%.

SMILES	CCR6 antag	CXCR6 inh	APJ antag	APJ agonist	PfG6PD inh	Beta2AR agonist	B2AR ag CP1	FAP fluor counter
COc1ccc(Cl)c2sc(N(CCN(C)C)C(=O)c3ccc4c(c3)OCCO4)nc12	9.4	-3.8	-0.7	-7.0	-3.5	44.3*	127.9	i
COc1ccccc1Nc1nn2c(=O)c3ccc(C(=O)NCc4cccnc4)cc3nc2s1	.	8.5	-6.7	-0.2	.	55.1*	97.4	i
COc1cc(NC(=O)N2CCc3nc(Nc4cc(Cl)cc(Cl)c4)ncc3C2)cc(OC)c1OC	.	-4.5	.	.	.	.	.	.
COc1ncnc2c1ncn2CCCNc1ccc(C)c(C)c1	.	-6.3	.	.	7.0	.	.	.
NC(N)=N/N=C(\N=Nc1ccccc1)c1cccc2cccnc12	12.4	0.0	.	.	3.7	27.3	.	.
C/C=C(\C)C(=O)NCCN1C2=NC[C@@H](Cc3ccccc3)N2C[C@@H]1Cc1ccc(OC)cc1	10.3	12.1	4.3	-0.6	-3.5	3.3	.	.
Cc1ccc(-c2nc(=O)[nH]c3ccccc23)cc1	-0.2	3.9	27.7	-3.0	5.9	15.1	.	.
Cn1c2ccccc2c(=O)c2cc(C#CC3=CCCCC3)ccc21	-5.6	-1.9	-4.4	0.8	32.8	3.4	.	.
CCCCCCn1c(=O)n2n(c1=O)[C@@H]1CN(S(=O)(=O)c3ccc(C)cc3)C[C@]1(O)[C@@H](OC(=O)NC1CCCC1)C2	.	5.3	.	.	30.2	.	.	.
Cc1ccc(CNC(=S)N2CCOCC2)cc1	-2.7	-9.9	12.7	-2.4	13.3	-1.7	.	.
Cc1cc(S(=O)(=O)N2CCOCC2)ccc1OCC(=O)Nc1cccc(F)c1	0.0	-0.5	-12.7	-0.7	0.6	6.6	125.8	i
CCc1ccc(C(=O)N2CCN(c3ccc(NC(=O)c4ccco4)cc3)CC2)cc1	6.2	1.3	5.0	-8.2	7.0	-12.3	122.2	i
Cc1ccccc1NC(=O)COc1ccc(S(=O)(=O)N2CCCC2)cc1C	3.2	-1.4	6.3	-5.9	-9.5	-1.2	90.5	i
Cn1c(SCc2cccc(Br)c2)nnc1-c1ccncc1	3.2	5.2	0.7	-1.6	-7.4	9.0	.	.
COc1ccccc1N1C(=O)C2CC(C)=C(C)CC2C1=O (stereo unspecified)	2.9	-5.7	17.9	0.0	9.3	9.1	.	.
COc1cccc(NC(=S)N(CCC(C)C)C2CCN(C(C)=O)CC2)c1	4.0	-5.0	14.4	-3.6	-8.4	3.2	.	.
Cc1noc(NS(=O)(=O)c2ccc(NC(=O)C34CC5CC(C3)CC(n3cnc(Cl)n3)(C5)C4)cc2)c1C	3.6	3.6	5.5	-2.7	-7.5	74.0*	84.0	i
CC(NC(=O)C1CCCN1S(=O)(=O)c1cccc2cccnc12)c1ccccc1 (stereo unspecified)	-1.3	-2.1	7.9	-1.5	-6.2	56.1*	105.7	i
O=S(=O)(c1ccccc1)c1cnc(-c2ccccc2)nc1N1CCCC1	8.5	-0.6	-3.7	-2.4	-10.1	3.7	.	.
CCCCN(C(=O)Cc1coc2cc(C)c(C)cc12)c1c(N)n(Cc2ccccc2)c(=O)[nH]c1=O	7.1	6.0	12.7	1.0	-14.0	-5.7	.	.
CC(C)C(OC(=O)CN1C(=O)c2ccccc2C1=O)C(=O)NC1CCCCC1 (stereo unspecified)	11.4	2.5	0.1	-1.4	-10.1	10.2	.	.
Cc1cc(C)n(C(=O)CCCC(=O)n2nc(C)cc2C)n1	-1.9	-8.5	-5.0	-3.0	2.6	54.1*	91.5	i
COc1ccccc1CCC(=O)Nc1cccc(S(=O)(=O)N2CCCCCC2)c1	11.5	4.4	10.2	-5.0	8.8	54.0*	10.2*	i
CC(=O)Nc1ccc(S(=O)(=O)N(Cc2ccco2)Cc2cc3ccccc3[nH]c2=O)cc1	4.2	-11.9	-9.2	10.4	-4.5	106.3*	23.5*	i
COc1ccc(/C=N/n2cnc3c([nH]c4ccc(F)cc43)c2=O)cc1CSc1ccccn1	7.6	-2.4	-1.4	-7.0	-1.8	57.7*	79.3	i
SMILES	CCR6 antag	CXCR6 inh	APJ antag	APJ agonist	PfG6PD inh	Beta2AR agonist	B2AR ag CP1	FAP fluor counter
CCOC(=O)C1(C)C=C(Nc2ccc(OC)cc2)C(=O)N1c1ccc(OC)cc1 (stereo unspecified)	8.8	-8.9	-11.4	4.9	-10.6	-7.4	.	.
Cc1cccc2sc(NC(=O)CN(C)S(=O)(=O)c3ccc(Br)s3)nc12	3.2	-10.5	15.6	-0.1	1.8	51.2*	109.0	i
CC(=O)c1cccc(NC(=O)COC(=O)c2ccc(S(C)(=O)=O)c([N+](=O)[O-])c2)c1	-6.2	-3.8	-2.0	2.5	-0.5	67.9*	98.7	i
COc1ccc(-c2[nH]ncc2/C=N\NC(=O)c2ccc(Br)o2)cc1OC	-5.8	-4.9	-3.3	-0.3	0.8	2.7	.	.
O=C(CN1CCN(C(=O)CNC(=O)c2ccc(N3CCCC3=O)cc2)CC1)Nc1ccccc1Cl	10.2	-2.4	-17.7	-1.9	-19.5	-7.5	.	.
C[N+]1=C(/C=C/Nc2ccccc2Cl)C(C)(C)c2ccccc21	22.9	-8.0	-6.7	1.0	-6.1	-14.2	.	.
COc1cccc(OC)c1C(=O)Nc1ccc(NC(=O)c2ccco2)cc1	-2.2	2.3	-22.5	0.2	7.4	-9.7	98.8	i
CSc1ccc2c(c1)C(N1CCN(C)CC1)Cc1ccccc1S2 (stereo unspecified)	22.0	-0.6	23.1	1.0	2.6	60.5*!	97.3	i
CC1(C(=O)NS(=O)(=O)c2ccccc2C(F)(F)F)CCN1C(=O)CC1CCCC1 (stereo unspecified)	.	0.1	.	.	.	.	.	.
O=C(Nc1ccccc1)c1ccccc1CCc1ccccc1	22.9	6.9	14.7	-1.4	1.7	31.8	45.7*	i
CC(=O)c1cccc(NC(=O)COc2ccc(S(=O)(=O)N3CCCCC3)cc2)c1	9.7	-16.3	1.0	-2.8	9.1	2.1	112.6	i
COc1ccc(CCNCC(O)c2ccccc2)cc1 (stereo unspecified)	2.4	0.9	-9.8	-3.1	14.2	-0.9	95.6	i
COc1ccc(CSc2ccc(-c3nc4ccccn4c3NCc3ccccc3)cc2OC)cc1	19.5	12.3	-42.1	3.4	4.9	75.5*	62.5	i
